# Screening results: PubChem, SRMLSC
# HCT116 bCat-KO: beta-catenin-lacking colon tumor cell growth suppression | HCT116 beta-catenin knockout viability, CellTiter-Glo, 60 h; active compounds read low | viability, % at 10 µM | 1.5% of 140,000 active | AID 818;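 active = viability at or under a set limit, the compound median less 4 SD, cut at about 6% in these data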;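 also: 0% = Hyamine 1622 control at 20 µM and 100% = untreated cell control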
# Fibroblast inh: blocks proliferation of human lung fibroblasts; 1.1% of 85,000 active; LL 47 human lung fibroblast viability, ATP luminescence; active compounds read low; viability, % at 10 µM;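 active = viability at or below 50% in the single dose screen; inactive = viability above 50%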;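 also: compound exposure lasted 72 h before the ATP readout; 100% = median luminescence of untreated cell-only wells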
#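 Material: Human LL 47 lung fibroblast cells | Input: 1,150 cells/well | Buffer or medium: IMEM plus 15% FBS | Compound dosing: 0.1% DMSO in all compound wells | Times: Overnight cell rest, 72 h compound treatment at 37 °C | Signal: CellTiter-Glo luminescence measuring cellular ATP | Measure: % viability versus median cells-only luminescence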
# H69AR inhibit: growth inhibitors of human H69AR lung tumor cells. H69AR lung tumor viability, ATP luminescence, 72 h; active compounds read low. viability, % at 10 µM. 6% of 85,000 active. AID 598;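 active = viability at or below 40%; inactive = viability above 40%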;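 also: multidrug resistant small cell line overexpressing MRP-1 efflux transporter; 100% = mean luminescence of untreated control wells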
# HUVEC inhibit: human endothelial cell proliferation inhibition. AID 648. HUVEC proliferation, CellTiter-Glo luminescence, 72 h; active compounds read low. viability, % at 10 µM (by protocol). 1.1% of 86,000 active;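 active = viability at or below 30%; inactive = viability above 30%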;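 also: 100% = median luminescence of DMSO-only cell control wells on each plate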
# HCT116 PTEN-null: PTEN-deleted cell growth suppression. HCT116 PTEN-null viability, CellTiter-Glo, 60 h; active compounds read low. viability, % at 10 µM. 1.2% of 140,000 active. AID 827;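 active = viability at or below a set limit, 4 SD under the median of all tested compounds, cut at about 3.7% in these data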;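 also: PTEN knockout HCT116 line with beta catenin targeted HCT116 as companion control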
# An asterisk follows results filed as active; x = not tested or not shown. Shown is part of a subset that was picked to be rich in hits.
SMILES,HCT116 bCat-KO,Fibroblast inh,H69AR inhibit,HUVEC inhibit,HCT116 PTEN-null
CC(C)NC[C@@H](O)c1ccc(O)c(O)c1,74.6,x,x,x,86.0
Oc1ccccc1-c1cc(C(F)(F)C(F)F)nc(-c2ccccc2)n1,97.3,95.0,87.7,90.0,88.7
Cc1cccc2nc(CSc3nc4cc([N+](=O)[O-])ccc4s3)cn12,89.0,x,x,x,97.6
CCCOC(=O)CSC1=C(C#N)C(c2ccc3c(c2)OCO3)CC(=O)N1 (configuration not stated),49.0,92.9,23.2*,69.3,47.2
Oc1cccc(/C=N/Nc2cc(N3CCOCC3)nc(N3CCOCC3)n2)c1,51.4,x,x,x,52.5
CSc1nc2ccccc2n1Cc1c(Cl)cccc1Cl,43.2,92.5,35.6*,100.4,49.3
CSc1nc2ccccc2cc1/C=C(\C#N)c1ccc(Cl)c(Cl)c1,1.9*,x,x,x,2.4*
CCOC(=O)C1=C(C)N=c2s/c(=C3\C(=O)Nc4ccccc43)c(=O)n2C1c1ccc2c(c1)OCO2 (configuration not stated),86.7,91.3,27.1*,72.5,90.6
CCc1ccc(NC(=O)c2cccnc2)cc1,90.6,94.0,80.6,98.3,100.5
O=C(NCc1ccccc1C(F)(F)F)C1CC(c2ccccc2[N+](=O)[O-])=NO1 (configuration not stated),94.3,x,x,x,101.0
Cc1nn(CC(=O)Nc2ccc(S(=O)(=O)N(C)C)cc2)c(C)c1[N+](=O)[O-],80.0,x,x,x,97.6
CCOC(=O)C[N+](CC)(CC)CC#Cc1ccccc1,98.8,x,x,x,98.1
Cc1ccc(-n2sc3ccccc3c2=O)cc1,1.4*,x,x,x,1.1*
COc1ccc(CC(=O)Nc2ccc(-c3noc(-c4ccc(Cl)cc4)n3)cc2)cc1,1.6*,19.1*,5.1*,42.6,0.9*
Cc1cnc(NC(=O)c2c(O)c3cccc4c3n(c2=O)CCC4)s1,80.5,96.6,5.7*,88.7,83.9
Cc1cc(C)c2cc(CN(CCN3CCCC3)C(=O)Nc3ccc(F)cc3)c(=O)[nH]c2c1,24.7,94.4,75.1,55.2,39.0
O=C(CSc1nc2ccc(Cl)cc2[nH]1)NCc1ccco1,85.7,102.7,86.4,86.5,78.4
COc1cc(/C=C\C(=O)NCc2ccc3c(c2)cc(C)n3C)cc(OC)c1OC,89.2,x,x,x,85.3
Cc1ccc(S(=O)(=O)N2CCC(n3nnc4cc(C)ccc43)CC2)cc1,92.9,88.7,87.7,84.1,91.9
CCn1c2ccccc2c2cc(NC(=O)CSc3nnc(-c4cccc(OC)c4)n3N)ccc21,23.5,x,x,x,9.4
c1ccc(N(c2ccccc2)c2nc(N3CCCC3)nc(-n3ccnc3)n2)cc1,56.7,63.5,20.1*,44.0,47.7
O=C(NCCc1cccc(F)c1)/C(=C/c1cccnc1)NC(=O)c1ccccc1,84.6,x,x,x,81.9
Cc1cc(=O)[nH]c(SCC(=O)C23CC4CC(CC(C4)C2)C3)c1C#N,87.9,100.8,17.5*,76.9,84.7
COC(=O)c1ccccc1NC1CC(=O)N(c2c(C)cccc2C)C1=O (configuration not stated),105.2,x,x,x,108.5
N#C/C(=C\c1ccc(-c2cccc(Cl)c2)o1)C(=O)Nc1cccc2cccnc12,114.3,96.5,14.6*,80.1,104.9
SMILES,HCT116 bCat-KO,Fibroblast inh,H69AR inhibit,HUVEC inhibit,HCT116 PTEN-null
CCOc1ccc(NCc2nnc(SCC(=O)Nc3cc(C)on3)n2-c2ccccc2OC)cc1,31.9,79.8,11.8*,65.0,28.5
Cc1cc2oc3c(c(=O)c2cc1C)C(c1cccc(Br)c1)N(Cc1ccco1)C3=O (configuration not stated),1.8*,54.2,4.5*,39.8,1.4*
O=C(NNC(=S)NC(=O)C12CC3CC(CC(C3)C1)C2)c1ccncc1,16.6,x,x,x,16.4
O=C(Oc1c(Cl)cc(Cl)c2cccnc12)c1ccco1,3.5*,43.1*,1.8*,30.5,12.6
Cc1cc(C)n(-c2nc(SCCN(C)C)c3c4c(sc3n2)CCCC4)n1,3.0*,3.0*,2.7*,2.3*,2.0*
Cc1cc(C(=O)Cn2ncc(Cl)c(Cl)c2=O)c(C)n1CC(F)(F)F,0.5*,x,x,x,0.8*
C#CCN1C(=O)C(O)(CC(=O)c2ccc3c(c2)OCCO3)c2ccccc21 (configuration not stated),91.3,100.1,34.5*,81.3,51.1
CC(C)C1C(c2ccccc2)N(C)C(c2ccccc2)CC1(O)c1ccccc1 (configuration not stated),25.6,82.9,19.7*,60.6,24.8
COC(=O)/C=C1\C(=O)N(c2nc3ccccc3s2)C(=S)N1c1ccc(F)cc1,50.4,49.7*,46.3,64.4,58.1
C#CCN1C(=O)C(O)(CC(=O)c2ccc(OC)c(OC)c2)c2ccccc21 (configuration not stated),41.5,97.7,40.9,101.8,22.1
Cc1ccc(-c2nnc(SCC(=O)N/N=C/c3ccc(C)s3)n2-c2ccc(C)cc2)cc1,79.7,x,x,x,69.2
COc1cc(C(=O)Nc2nc3ccccc3s2)ccc1OCc1c(C)noc1C,58.3,79.9,18.6*,74.4,47.5
CC(=O)Nc1sc2c(c1C(N)=O)CCC2,84.3,107.3,83.4,93.1,87.5
Cc1cnnc2ccc3c(no[n+]3[O-])c12,84.5,107.3,32.8*,101.9,86.3
Cc1nc2ccc(NS(=O)(=O)c3c(C)c(C)cc(C)c3C)cc2s1,28.1,95.9,16.4*,87.0,35.9
Cc1onc(-c2c(F)cccc2Cl)c1C(=O)NC(=S)NCc1cccnc1,97.9,x,x,x,105.1
COc1cc2c(cc1OC)C(/C(C#N)=N\O)=NC(C)(C)C2,93.7,105.9,99.5,105.1,88.5
CCOC(=O)c1ccccc1NC(=O)c1ccc(N(C)S(C)(=O)=O)cc1,97.1,51.2,26.8*,40.8,108.4
CCC(O)CNc1nc(-n2nc(C)cc2C)nc2sc3c(c12)CCCC3 (configuration not stated),x,80.1,8.4*,103.8,x
Cc1cccc(NC(=O)CSc2nc3ccc(NC(=O)CSc4nnnn4-c4ccccc4)cc3s2)c1C,2.3*,x,x,x,3.9
O=C(CSc1n[nH]c(-c2ccccc2Br)n1)NCCN1C(=O)CSC1=O,96.5,x,x,x,90.2
CCCCOC(=O)Cn1c2ccc(OC)cc2c2nc3ccccc3nc21,4.8*,70.8,28.4*,68.1,3.1*
c1ccc(Cn2nnnc2C(c2ccccc2)N2CCN(c3nc4ccccc4s3)CC2)cc1 (configuration not stated),71.0,94.8,79.7,120.7,68.1
CCOc1ccc2[nH]c(=O)c(CN(Cc3ccco3)C(=O)c3cccc(F)c3)cc2c1,104.6,88.9,78.0,85.8,94.1
Cc1cc(C)n(-c2nnc(C)n2/N=C/c2ccco2)n1,86.3,99.7,94.9,110.3,99.2
